Laboratory results reported in ChEMBL document CHEMBL1641591, “Inhibition of monoamine oxidase by selected C5- and C6-substituted isatin analogues” (Bioorg Med Chem, 2011).

Legend:
[1] = target: T1, Amine oxidase [flavin-containing] A (Homo sapiens, UniProt P21397); experiment: Inhibition of human recombinant MAOA expressed in insect cells by fluorescence assay
T1 sequence (P21397 whole entry): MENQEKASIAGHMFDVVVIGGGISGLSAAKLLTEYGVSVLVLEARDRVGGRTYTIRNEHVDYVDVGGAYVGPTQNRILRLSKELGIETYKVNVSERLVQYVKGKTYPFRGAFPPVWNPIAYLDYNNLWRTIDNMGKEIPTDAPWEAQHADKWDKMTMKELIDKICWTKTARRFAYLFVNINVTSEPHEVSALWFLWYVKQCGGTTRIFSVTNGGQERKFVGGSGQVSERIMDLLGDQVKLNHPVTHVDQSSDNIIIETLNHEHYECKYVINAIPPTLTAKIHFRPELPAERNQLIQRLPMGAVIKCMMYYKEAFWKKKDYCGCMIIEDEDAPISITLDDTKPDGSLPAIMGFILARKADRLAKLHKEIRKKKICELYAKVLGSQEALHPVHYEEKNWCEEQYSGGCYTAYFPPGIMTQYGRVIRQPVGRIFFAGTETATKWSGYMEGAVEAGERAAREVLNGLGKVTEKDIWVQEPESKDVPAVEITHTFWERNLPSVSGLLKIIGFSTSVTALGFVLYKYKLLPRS
In short: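 Insect-cell microsomal recombinant human MAO-A (0.0075 mg/mL) in 100 mM potassium phosphate, pH 7.4, made isotonic with KCl, with 45 µM kynuramine. Incubated 20 min at 37 °C and stopped with NaOH. 4-Hydroxyquinoline was read by fluorescence (ex 310/em 400 nm) against a calibration curve.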

[2] = target: T2, Amine oxidase [flavin-containing] B (Homo sapiens, UniProt P27338); experiment: Inhibition of human recombinant MAOB expressed in insect cells by fluorescence assay; format: cell-based
T2 sequence (P27338 whole entry): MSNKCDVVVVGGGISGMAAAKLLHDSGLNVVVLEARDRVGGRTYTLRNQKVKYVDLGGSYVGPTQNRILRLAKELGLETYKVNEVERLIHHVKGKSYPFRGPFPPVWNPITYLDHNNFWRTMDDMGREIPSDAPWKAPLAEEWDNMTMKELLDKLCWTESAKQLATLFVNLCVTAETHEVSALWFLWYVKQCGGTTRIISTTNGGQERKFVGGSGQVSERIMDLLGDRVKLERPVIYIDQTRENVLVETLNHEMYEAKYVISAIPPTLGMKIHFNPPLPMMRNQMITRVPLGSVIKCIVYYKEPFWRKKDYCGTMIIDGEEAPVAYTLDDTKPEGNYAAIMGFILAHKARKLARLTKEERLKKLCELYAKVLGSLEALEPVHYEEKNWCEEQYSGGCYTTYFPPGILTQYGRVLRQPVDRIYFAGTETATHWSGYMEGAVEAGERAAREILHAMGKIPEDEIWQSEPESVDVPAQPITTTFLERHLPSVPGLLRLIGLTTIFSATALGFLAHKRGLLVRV

Homo sapiens = organism: Homo sapiens; experiment: Selectivity ratio of Ki for human recombinant MAOA to Ki for human recombinant MAOB
In short: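 Ki values were obtained from duplicate kynuramine-oxidation IC50 data for insect-cell recombinant human MAO-A and MAO-B by the Cheng–Prusoff equation. […] The ratio is Ki(MAO-A)/Ki(MAO-B).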

[3] = target: T2, Amine oxidase [flavin-containing] B; experiment: Inhibition of human recombinant MAOB expressed in insect cells at 100 uM by fluorescence assay
[4] = target: T1, Amine oxidase [flavin-containing] A; experiment: Inhibition of human recombinant MAOA expressed in insect cells at 100 uM by fluorescence assay
[5] = target: T1, Amine oxidase [flavin-containing] A; experiment: Inhibition of human recombinant MAOA expressed in insect cells at 9.76 uM by fluorescence assay; conditions: TDE = time-dependent effect
In short: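 Reversibility test: recombinant human MAO-A (0.03 mg/mL) was preincubated 0, 15, 30 or 60 min at 37 °C with 9.76 µM inhibitor in isotonic pH 7.4 phosphate buffer. […] Residual rate was measured by 4-hydroxyquinoline fluorescence, in triplicate, mean ± SD.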

[6] = target: T2, Amine oxidase [flavin-containing] B; experiment: Inhibition of human recombinant MAOB expressed in insect cells at 2.8 uM by fluorescence assay; conditions: TDE = time-dependent effect
[7] = target: T2, Amine oxidase [flavin-containing] B; experiment: Competitive inhibition of human recombinant MAOB expressed in insect cells at 0.125 to 0.5 uM by Lineweaver-Burk plot analysis
In short: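 Recombinant human MAO-B from insect cells (0.015 mg/mL) was run with 15–90 µM kynuramine, without inhibitor and with 0.125, 0.25 or 0.5 µM inhibitor. The assay was otherwise the standard fluorescence procedure. Lineweaver–Burk plots were fitted by linear regression.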

[8] = target: T1, Amine oxidase [flavin-containing] A; experiment: Competitive inhibition of human recombinant MAOA expressed in insect cells at 2.5 to 10 uM by Lineweaver-Burk plot analysis

Row | SMILES | IC50 [1] [µM] | Ki [1] [µM] | IC50 [2] [µM] | Ki [2] [µM] | Ratio Ki (Homo sapiens) | inhibition (INH) [3] | inhibition (INH) [4] | inhibition (INH) [5] | inhibition (INH) [6] | inhibition (INH) [7] | inhibition (INH) [8]
1 | Nc1ccc(Oc2ccccc2)cc1 [4-PHENOXYANILINE] | 91.4 | 24.1 | 303 | 131 | 0.185 | – | – | – | – | – | –
2 | Nc1cccc(CCc2ccccc2)c1 | 355 | 93.5 | – | – | – | – | – | – | – | – | –
3 | Nc1cccc(OCc2ccccc2)c1 [3-(BENZYLOXY)ANILINE] | 466 | 123 | 23.4 | 10.1 | 12.2 | – | – | – | – | – | –
4 | Nc1cccc(-c2ccccc2)c1 | 68.6 | 18.1 | – | – | – | Not Active | – | – | – | – | –
5 | O=C1Nc2ccc(CCCCc3ccccc3)cc2C1=O | 2.19 | 0.577 | 0.00066 | 0.00028 | 2030 | – | – | – | – | – | –
6 | Nc1ccc(/C=C/c2ccccc2)cc1 [(E)-4-STYRYLANILINE] | 25.3 | 6.67 | 6.34 | 2.73 | 2.44 | – | – | – | – | – | –
7 | O=C1Nc2cc(Oc3ccccc3)ccc2C1=O | 62.2 | 16.4 | 9.91 | 4.27 | 3.84 | – | – | – | – | – | –
8 | Nc1cccc(/C=C/c2ccccc2)c1 | 30.4 | 8.01 | 5.74 | 2.47 | 3.24 | – | – | – | – | – | –
9 | Nc1ccc(OCc2ccccc2)cc1 [4-BENZYLOXYANILINE] | 191 | 50.3 | 12.8 | 5.51 | 9.13 | – | – | – | – | – | –
10 | O=C1Nc2ccc(-c3ccccc3)cc2C1=O | 0.562 | 0.148 | 1.19 | 0.513 | 0.289 | – | – | – | – | – | –
11 | O=C1Nc2cc(OCc3ccccc3)ccc2C1=O | 72.4 | 19.1 | 0.138 | 0.059 | 321 | – | – | – | – | – | –
12 | O=C1Nc2cc(CCc3ccccc3)ccc2C1=O | 6.93 | 1.83 | 9.93 | 4.28 | 0.427 | – | – | – | – | – | –
13 | Nc1cccc(Oc2ccccc2)c1 [3-PHENOXYANILINE] | – | – | – | – | – | – | Not Active | – | – | – | –
14 | Cl.Nc1ccc(CCCCc2ccccc2)cc1 | – | – | 5.55 | 2.39 | – | – | Not Active | – | – | – | –
15 | O=C1Nc2cc(/C=C/c3ccccc3)ccc2C1=O [(E)-6-STYRYLISATIN] | 2.72 | 0.717 | – | – | – | – | – | – | – | – | –
16 | Nc1ccc(Oc2ccc(Cl)cc2)cc1 | 29.3 | 7.72 | 16.8 | 7.24 | 1.07 | – | – | – | – | – | –
17 | Nc1ccc(-c2ccccc2)cc1 [BIPHENYL-4-AMINE] | – | – | – | – | – | Not Active | Not Active | – | – | – | –
18 | O=C1Nc2ccc(/C=C/c3ccccc3)cc2C1=O | 0.233 | 0.061 | 0.009 | 0.004 | 15.8 | – | – | – | – | – | –
19 | Nc1ccc(CCc2ccccc2)cc1 | 131 | 34.5 | – | – | – | – | – | – | – | – | –
20 | O=C1Nc2ccc(Oc3ccccc3)cc2C1=O | 9.44 | 2.49 | 1.54 | 0.663 | 3.75 | – | – | – | – | – | –
21 | O=C1Nc2cc(-c3ccccc3)ccc2C1=O | 4.64 | 1.22 | 8.52 | 3.67 | 0.333 | – | – | – | – | – | –
22 | O=C1Nc2ccc(CCc3ccccc3)cc2C1=O | 4.88 | 1.29 | 1.4 | 0.603 | 2.13 | – | – | tde | tde | Active | Active
23 | O=C1Nc2ccc(Oc3ccc(Cl)cc3)cc2C1=O | 12.2 | 3.21 | 0.066 | 0.028 | 113 | – | – | – | – | – | –
24 | O=C1Nc2ccc(OCc3ccccc3)cc2C1=O | 4.62 | 1.22 | 0.103 | 0.044 | 27.4 | – | – | – | – | – | –
